As a reminder, the IC50 is the point on the concentration scale where inhibition reaches its midpoint. Lower therefore signals greater potency. In general, LD50 refers to the dose expected to kill half of the subjects tested. The low end stands for a more toxic substance, the high end for a less toxic substance.

Structures are written as SMILES. The source made the active and inactive calls. No cut-off for these calls is given here.

For data set [1], the target named is T1, Prolyl endopeptidase FAP (Homo sapiens, UniProt Q12884).
T1 sequence (Q12884 whole entry): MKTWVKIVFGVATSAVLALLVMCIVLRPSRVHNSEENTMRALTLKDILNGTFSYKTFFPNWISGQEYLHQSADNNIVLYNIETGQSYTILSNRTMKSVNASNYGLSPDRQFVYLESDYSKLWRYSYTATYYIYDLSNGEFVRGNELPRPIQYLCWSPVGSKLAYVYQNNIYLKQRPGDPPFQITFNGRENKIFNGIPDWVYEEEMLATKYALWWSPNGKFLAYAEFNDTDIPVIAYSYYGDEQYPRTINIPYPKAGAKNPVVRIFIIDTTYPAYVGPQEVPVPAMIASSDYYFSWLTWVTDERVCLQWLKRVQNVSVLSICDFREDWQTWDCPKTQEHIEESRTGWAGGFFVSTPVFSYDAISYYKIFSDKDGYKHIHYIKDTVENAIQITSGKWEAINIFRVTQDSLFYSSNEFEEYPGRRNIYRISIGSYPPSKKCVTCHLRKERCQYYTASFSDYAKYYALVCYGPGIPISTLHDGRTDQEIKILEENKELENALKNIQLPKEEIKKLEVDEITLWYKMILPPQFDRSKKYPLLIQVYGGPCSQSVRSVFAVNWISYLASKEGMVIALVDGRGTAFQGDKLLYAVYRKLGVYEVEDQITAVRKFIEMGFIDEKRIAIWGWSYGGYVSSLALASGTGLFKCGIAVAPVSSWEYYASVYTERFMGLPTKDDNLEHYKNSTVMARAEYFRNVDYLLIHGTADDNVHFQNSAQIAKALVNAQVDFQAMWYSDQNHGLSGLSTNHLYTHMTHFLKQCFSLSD
In words: Prodrug activation assessed as recombinant human FAP-alpha mediated (S)-((3S,5R,8R,9S,10S,11S,13R,14S,17R)-11,14-dihydroxy-10,13-dimethyl-12-oxo-17-(2-oxo-2H-pyran-5-yl)hexadecahydro-1H-cyclopenta[a]phenanthren-3-yl) 2-amino-3-methylbutanoate formation […] after 90 mins by UPLC-MS/MS analysis. The note with it: 1.5 h. In short, it runs like this:
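Prodrug at 0.625–40 μmol/L incubated with rhFAPα at 0.45 μg/mL and internal standard in 0.2 mL PBS, pH 7.4, at 37 °C for 90 min. Quenched with MeCN and spun at 18 000g for 15 min; product measured by UPLC-MS/MS. S50 and Vmax fitted with an allosteric sigmoidal model; CLint = Vmax/S50. Three independent experiments.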

A short description of data set [2]: Cytotoxicity in BMSC (unknown origin) assessed as cell viability at 1000 nmol/L after 72 hrs by MTT assay. The class given is cell-based. The note with it: unidentified, 1 µM.
In another data set the test system is MDA-MB-435. Put plainly: Antiproliferative activity against wild type human MDA-MB-435 cells expressing FAP-alpha incubated for 48 hrs by MTT assay. In kind it is functional, cell-based. To be noted: MDA-MB-435, 48 h. In short, it runs like this:
(§1)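 Cells grown in DMEM with 10% FBS and 1% penicillin-streptomycin at 37 °C, 5% CO2; 10% heat-inactivated FBS used during cytotoxicity testing to exclude serum FAP activity. Viability read by MTT; IC50 as mean ± SEM of at least three independent experiments. Transfected lines were made from MDA-MB-231 with human FAPα plasmid or empty pCMV6-Entry vector and checked by Western blot at 48 h.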
In general terms: Tetrazolium assays rely on reduction of a dye to a coloured formazan, in cell work by metabolically active cells.

The subject of a further data set is MCF7. Put plainly: Antiproliferative activity against FAP-alpha deficient human MCF7 cells incubated for 48 hrs by MTT assay. The class given is functional, cell-based. The note with it: MCF7, 48 h. In short, it runs like this: as §1
Data set [3] has as its system MDA-MB-231. Put plainly: Antiproliferative activity against FAP-alpha deficient human MDA-MB-231 cells incubated for 48 hrs by MTT assay. In kind it is functional, cell-based. The note with it: MDA-MB-231, 48 h. In short, it runs like this: as §1
In data set [4] the test system is MDA-MB-231. Put plainly: Antiproliferative activity against human MDA-MB-231 cells assessed as decrease in cell viability at 62.5 to 500 nmol/L after 72 hrs by MTT assay. In kind it is functional, cell-based.
Data set [5] concerns MDA-MB-231. In words: Antitumor activity against human MDA-MB-231 cells xenografted in BALB/C nude mouse at 4 umol/kg, iv administered starting on day 5 measured after day 22 by Ki67 staining-based assay relative to control. The class given is functional. In short, it runs like this:
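Female BALB/C nude mice, MDA-MB-231 cells (1 × 10^7) injected subcutaneously in Matrigel–PBS 1:1. Daily iv dosing in 5% HS15 vehicle from day 5. Tumours fixed and paraffin-embedded, 5 μm sections, anti-Ki67 IHC, read blind by a pathologist. Proliferative index by image analysis, n = 6. Compared with 5% HS15 control by one-way ANOVA and Tukey's test.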
Background: A xenograft is tissue or cells of one species grown in another, often human tumour cells in immunodeficient mice.

Data set [6] concerns MDA-MB-231. In words: Antitumor activity against human MDA-MB-231 cells xenografted in BALB/C nude mouse assessed as tumor regression at 4 umol/kg, iv administered starting on day 5 measured after day 22 by Ki67 staining-based assay. The class given is functional, organism-based.
Data set [7] concerns Mus musculus. In words: Cardiotoxicity in BALB/C nude mouse xenografted with human MDA-MB-231 cells assessed as increase in interventricular septal systole dimension at 4 umol/kg, iv administered starting on day 5 measured after day 22 by echocardiography. The note with it: in vivo. The class given is toxicity, organism-based. In short, it runs like this:
(§2)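 MDA-MB-231 xenograft mice dosed iv daily in 5% HS15 from day 5, 22 days of treatment. Transthoracic echocardiography with a 21 MHz transducer under 1.5% isoflurane, supine position. M-mode images from parasternal short-axis view at papillary muscle level, used to derive LVIDd, LVIDs, IVSd and IVSs. n = 6, mean ± SEM, one-way ANOVA with Tukey's test.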

The subject of data set [8] is Mus musculus. In words: Cardiotoxicity in BALB/C nude mouse xenografted with human MDA-MB-231 cells assessed as increase in interventricular septal diastole dimension at 4 umol/kg, iv administered starting on day 5 measured after day 22 by echocardiography. To be noted: in vivo. The class given is toxicity, organism-based. In short, it runs like this: as §2
For data set [9], the system named is Mus musculus. In words: Cardiotoxicity in BALB/C nude mouse xenografted with human MDA-MB-231 cells assessed as decrease in left ventricular internal systole dimension at 4 umol/kg, iv administered starting on day 5 measured after day 22 by echocardiography. In kind it is toxicity, organism-based. The note with it: in vivo. In short, it runs like this:
as §2

The subject of data set [10] is Mus musculus. In words: Cardiotoxicity in BALB/C nude mouse xenografted with human MDA-MB-231 cells assessed as decrease in left ventricular internal diastole dimension at 4 umol/kg, iv administered starting on day 5 measured after day 22 by echocardiography. The class given is toxicity, organism-based. To be noted: in vivo. In short, it runs like this:
as §2

Data set [11] deals with Mus musculus. Put plainly: Cardiotoxicity in BALB/C nude mouse xenografted with human MDA-MB-231 cells assessed as cytoplasmic vacuolization at 4 umol/kg, iv administered starting on day 5 measured after day 22 by hematoxylin-eosin staining-based assay. In kind it is toxicity, organism-based. To be noted: in vivo. In short, it runs like this:
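Xenograft mice (MDA-MB-231, female BALB/C nude) dosed iv daily in 5% HS15 from day 5. Heart fixed 24 h, paraffin-embedded, cut into 5 μm sections and stained with H&E. Vacuolization scored by a pathologist blind to treatment.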

The test system of data set [12] is Mus musculus. Put plainly: Cardiotoxicity in BALB/C nude mouse xenografted with human MDA-MB-231 cells assessed as increase in LDH level at 4 umol/kg, iv administered starting on day 5 measured after day 22. The class given is toxicity, organism-based. The note with it: in vivo. In short, it runs like this:
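Xenograft-bearing mice dosed iv daily in 5% HS15. Blood taken by cardiac puncture before sacrifice and spun at 3000 rpm for 20 min at 4 °C to give serum. D-LDH activity measured by colorimetric kit. n = 6, one-way ANOVA with Tukey's test against HS15 control.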

A short description of data set [13]: Acute toxicity in iv dosed Kunming mouse measured less than 4 hrs post dose. The class given is organism-based. The note with it: in vivo. In short, it runs like this: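 Kunming mice (22.0−28.0 g), half male and half female, 10 groups of n = 10. Single iv dose on day 1 across five levels per compound (prodrug 29.98–50.00 μmol/kg; arenobufagin 4.50–8.00 μmol/kg). Watched continuously for 8 h for abnormal behaviour and deaths, then intermittently for 2 weeks, and sacrificed day 14. LD50 by Bliss method.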

For data set [14], the system named is Mus musculus. In words: Acute toxicity in Kunming mouse assessed as mortality at 4 umol/kg, iv after 8 hrs post dose. The class given is organism-based. The note with it: in vivo.
Data set [15] deals with T1, Prolyl endopeptidase FAP. In words: Prodrug activation assessed as recombinant human FAP-alpha mediated (3S,5R,8R,9S,10S,11S,13R,14S,17R)-11,14-dihydroxy-10,13-dimethyl-12-oxo-17-(2-oxo-2H-pyran-5-yl)hexadecahydro-1H-cyclopenta[a]phenanthren-3-yl 4-aminobenzoate formation at 40 umol/L after 6 hrs by UPLC-MS/MS analysis. The note with it: 40 µM. In short, it runs like this:
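Prodrug at 40 μmol/L incubated with rhFAPα at 0.45 μg/mL in 0.2 mL buffer at 37 °C for 6 h, with bufalin at 2 μmol/L as internal standard. Stopped with acetonitrile and spun at 18 000g for 15 min. Released active form measured by UPLC-MS/MS via peak-area ratio against a standard curve of 0.625–40 μmol/L.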

Turning to `CC(C)[C@H](NC(=O)[C@@H]1CCCN1C(=O)CNC(=O)OCc1ccccc1)C(=O)O[C@H]1CC[C@@]2(C)[C@H](CC[C@@H]3[C@@H]2[C@H](O)C(=O)[C@]2(C)[C@@H](c4ccc(=O)oc4)CC[C@]32O)C1`, on Prolyl endopeptidase FAP [1], the CL was found to be 1270 µL/min/mg.

In the case of `C[C@]12CC[C@H](O)C[C@H]1CC[C@@H]1[C@@H]2[C@H](O)C(=O)[C@]2(C)[C@@H](c3ccc(=O)oc3)CC[C@]12O`, the Activity entry in data set [2] is “Non-Toxic”; with MDA-MB-231 [5], 45 - 50%; in the data set on Mus musculus [7] it was “Toxic”; with Mus musculus [8], “Toxic”; with Mus musculus [9] it was “Toxic”; in the data set on Mus musculus [10] it was “Toxic”. Further, the values for the Activity result with Mus musculus [11], with Mus musculus [12] and with Mus musculus [14] were “Toxic”, “Toxic” and “Non-Toxic”, respectively. Further, the figures for the IC50 in the data set with MDA-MB-435, in the data set with MCF7 and in the data set on MDA-MB-231 [3] were 22.4 nM, 8.88 nM and 15.7 nM, respectively. Also, the result with MDA-MB-231 [4] and in the data set on MDA-MB-231 [6] was Active. The molecule also came in with an LD50 at 4 h in [13] of 6.82 µmol/kg.

For the molecule `C[C@]12CC[C@H](OC(=O)c3ccc(NC(=O)[C@@H]4CCCN4C(=O)CNC(=O)OCc4ccccc4)cc3)C[C@H]1CC[C@@H]1[C@@H]2[C@H](O)C(=O)[C@]2(C)[C@@H](c3ccc(=O)oc3)CC[C@]12O`, on Prolyl endopeptidase FAP [15], the Drug metabolism entry was “Metabolite_Notdetected”.

For the origin of these results see ChEMBL document CHEMBL4038302, “Fibroblast Activation Protein α Activated Tripeptide Bufadienolide Antitumor Prodrug with Reduced Cardiotoxicity” (J Med Chem, 2017).
